Test results published in PubChem BioAssay AID1242 (PCMD, 2008).
Among all 120,000 compounds or so, about 20 (0.02%) were called active.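 Rule for the calls: active = inhibition above 30.3% in the primary screen of four-compound pools, then above 30% when the compound was retested; inconclusive = passed the primary limit but could not be retested; inactive = the rest.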 For the sample, actives were picked, then their nearest neighbours and some compounds at random.

Assay: Candida albicans biofilm persister killing – 4-compound mixtures, primary screen (AID 1242);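 note: compounds exposed to preformed 24 h biofilms for 48 h; 0% = untreated biofilm control and 100% = clotrimazole plus chlorhexidine kill blank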
Conditions: C. albicans biofilm persisters + clotrimazole, fluorescence viability, primary screen in compound mixtures, hits give high values; at 7.6 µM unless noted
In short: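 Test system: C. albicans CAF4-2 wild-type biofilms; buffer or medium: RPMI/MOPS medium, pH 7.0; schedule: 24 h biofilm formation, then 48 h compound exposure, 37 °C; detection: Alamar Blue fluorescence; measure: percent inhibition of biofilm viability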

SMILES	inhibition
CC1Cc2ccccc2N1S(=O)(=O)c1ccc(Cl)nc1 (stereo unspecified)	14.3% (inactive)
Cc1cc2nc(C(F)(F)F)cc(-c3cccs3)n2n1	8.23% (inactive)
COc1ccc(C(=O)C2CCCN(C(=O)c3cc4nc(C)cc(C)n4n3)C2)cc1F (stereo unspecified)	16.6% (inactive)
CCOC(=O)C1(Cc2cccc(OC)c2)CCN(C(C)COC)CC1 (stereo unspecified)	14.5% (inactive)
NCC(=O)c1cccc2ccc[n+]([O-])c12	12.9% (inactive)
N=c1c2c3c(sc2ncn1N)CCCC3	20.4% (inactive)
CCOC(=O)CN1CCC(c2ccccc2)CC1	13.7% (inactive)
Cc1cc(N)n(-c2ccc(S(=O)(=O)N3CCCC3)cc2[N+](=O)[O-])n1	11.7% (inactive)
CC(=O)c1cccc(-n2nnnc2SCC(=O)NNC(=O)C2CCCCC2)c1	5.73% (inactive)
C/C(=N/Nc1ccc(Cl)cc1)c1cnnc(-c2ccccc2)n1	7.24% (inactive)
COc1ccc(Cl)cc1N(CC(=O)N/N=C/c1ccc(OCC(N)=O)cc1)S(C)(=O)=O	20.2% (inactive)
S=C(NCCc1ccccc1)N1CCn2cccc2C1c1ccncc1 (stereo unspecified)	11.1% (inactive)
COc1ccccc1C(c1nnnn1CC1CCCO1)N1CCN(c2ccccc2)CC1 (stereo unspecified)	29.3% (inactive)
COc1ccc(NC(=O)CSc2nnc(-c3ccccc3F)n2C2CC2)cc1S(N)(=O)=O	7.66% (inactive)
O=C(Cn1c(N2CCN(C/C=C/c3ccccc3)CC2)nc2ccccc21)c1ccccc1	9.46% (inactive)
CCC(C)(C)NC(=O)CN(C(=O)CCC(=O)Nc1cc(C)ccn1)c1ccc2c(c1)OCCO2	1.7% (inactive)
Cc1ccc(OCC(=O)NC(C)c2ccccc2)c([N+](=O)[O-])n1 (stereo unspecified)	8.35% (inactive)
CCc1cc2c(=O)c(-c3nc4ccccc4n3C)c(CCCC(=O)O)oc2cc1OC(=O)C(C)(C)C	14.2% (inactive)
COC(=O)Cc1ccc(NC(=S)NCc2ccco2)cc1	1.39% (inactive)
Cc1ccc(Cl)cc1NC(=O)C1CCN(S(C)(=O)=O)CC1	-19.3% (inactive)
CSc1nc(C)nc(C2CC2)c1C#N	26.1% (inactive)
CCc1nc2sc(C(=O)O)c(N)c2c2c1CCCC2	17.7% (inactive)
O=C1Nc2cc(Cl)c(Cl)cc2N(O)N1c1ccccc1Cl	16.7% (inactive)
CC1=CC=CC2=N/C(=N\S(=O)(=O)c3ccc(F)cc3F)c3ccccc3CN12	14.1% (inactive)

SMILES	inhibition
NNC(=O)c1cccc(COCC(F)(F)C(F)F)c1	11.2% (inactive)
CC(C)(C)n1nc2c(c1NC(=O)c1cc3ccccc3o1)CSC2	8.07% (inactive)
CC(=O)NC(=S)Nc1ccc(NC(=O)c2cccnc2)cc1	26.7% (inactive)
CN(c1ccccc1)S(=O)(=O)c1ccc(Cl)c(C(=O)OCC(N)=O)c1	9.93% (inactive)
COc1ccc2nc(Nc3nc(-c4ccncc4)cs3)sc2c1	12.3% (inactive)
COCCCNC(=O)Cn1c(=O)n(Cc2ccccc2Cl)c(=O)c2cc(OC)c(OC)cc21	5.13% (inactive)
COc1ccc(N=C(C)c2sc3ccccc3c2O)cc1	24.2% (inactive)
Cc1ccc(Cl)c(OCC(=O)NN2CCN(C)CC2)c1	16.5% (inactive)
CC1=C(C)CC(C(=O)NC(C)CCc2ccccc2)C(C(=O)O)C1 (stereo unspecified)	-32% (inactive)
C/C(CCc1ccccc1)=N\NC(=O)c1ccc(CN2CCOCC2)cc1	20.4% (inactive)
COc1ccc(S(=O)(=O)N(C)CC(=O)N2CCCC2)cc1Cl	15.4% (inactive)
COc1ccc(/C=N/NC(=O)CNC(=O)c2ccc(S(=O)(=O)N3CCCC3)cc2)c(OC)c1	1.69% (inactive)
O=C(Cc1ccc(F)cc1)N/N=C/c1ccc2c(c1)OCO2	-22.6% (inactive)
Cc1nnc(Nc2ccccc2F)s1	16.6% (inactive)
CCC(=O)c1ccc(N2CCN(C(=O)c3cc([N+](=O)[O-])ccc3F)CC2)c(F)c1	-4.84% (inactive)
Cn1c(SCC(=O)NC2CCCCC2)nnc1-c1ccc(N)cc1	21.9% (inactive)
COc1ccc(C(=O)NCC(=O)N/N=C/c2ccc([N+](=O)[O-])s2)cc1OC	20.6% (inactive)
C/C(=N/OC(=O)c1c(-c2c(F)cccc2Cl)noc1C)c1cnccn1	10.3% (inactive)
CC(=O)N/C(=C\c1ccc(F)cc1)C(=O)NC(Cc1ccccc1)C(=O)O (stereo unspecified)	14.6% (inactive)
N#Cc1c(NCCO)ccc([N+](=O)[O-])c1NCCO	15.9% (inactive)
Nn1c(SCc2ccccc2)nnc1C1CCCCC1	25.1% (inactive)
Cc1ccc(C(=O)O)cc1N1C(=O)CCCC1=O	29.3% (inactive)
O=C(O)CC/C(=N\NC(=O)c1ccc(F)cc1)c1ccc(Br)cc1	0.26% (inactive)
O=C1COc2ccc(C(=O)COC(=O)c3cccnc3Cl)cc2N1	3.67% (inactive)

SMILES	inhibition
Cn1c(=O)c2c(ncn2CC(=O)N/N=C/c2cn[nH]c2-c2ccc(F)cc2)n(C)c1=O	8.1% (inactive)
CCOC(=O)c1c(CN(C)C)n(-c2ccccc2)c2cc(Br)c(O)cc12	6.02% (inactive)
O=C(NCCN1CCOCC1)c1ccc2c(c1)N(Cc1ccc(Cl)cc1)CCS2	-21.2% (inactive)
Cc1cccc(NC(=S)NCCc2ccc(F)cc2)c1C	13.3% (inactive)
Cc1ccc(N2C(=O)SC(N(CC(=O)O)c3ccc(C)cc3)C2=O)cc1 (stereo unspecified)	30.1% (inactive)
COc1cc(OC)c(C(=O)OCC(=O)N2CC(=O)Nc3ccccc32)cc1OC	16% (inactive)
Cc1nn(C)c(C)c1CN(C(=O)CCc1nnc(Cc2c[nH]c3ccccc23)o1)C(C)C	21.1% (inactive)
C/C(=N\NC(=O)c1cccnc1)c1ccc(-c2ccccc2)cc1	11.8% (inactive)
Cc1ccc(S(=O)(=O)N(CC(=O)NN=C2CCN(C)CC2)c2ccc(F)cc2)cc1	12.2% (inactive)
CC(CO)(CO)NC(=O)c1ccc(=O)[nH]n1	20.4% (inactive)
NNC(=O)C1CC(O)CN1S(=O)(=O)c1ccc(Cl)cc1 (stereo unspecified)	-0.83% (inactive)
Cc1ccccc1NC(=O)NNC(=O)OC(C)(C)C	17.1% (inactive)
COc1ccc(C(=O)CSc2nnnn2C)c(OC)c1	0.17% (inactive)
CC(=O)Nc1ccc(S(=O)(=O)NC2(C(F)(F)F)C(=O)NC(C)=C2C#N)cc1 (stereo unspecified)	25.1% (inactive)
O=C(Nc1nnc(C2CC2)s1)C1=NN(C2CCS(=O)(=O)C2)C(=O)CC1 (stereo unspecified)	7.46% (inactive)
COc1cccc(/C=C/C(=O)Nc2ccc3c(c2)OCCO3)c1	21.2% (inactive)
O=C(CC1CCCCC1)NCc1ccc(F)cc1	14.7% (inactive)
Cc1ccc(CN2CCN(Cc3ccc(OCCO)cc3)CC2CCO)o1 (stereo unspecified)	19.8% (inactive)
COC(=O)c1cc(C(=O)OCC(=O)Nc2cc(C)on2)cc([N+](=O)[O-])c1	19.1% (inactive)
Cc1nc(=O)c(-c2ccccc2)c(C)n1-c1ccc(Br)cc1	15.2% (inactive)
O=C(CCc1ccccc1)NCCc1cccs1	19.8% (inactive)
Cc1ccc(C(=O)NNc2ncnc3ccccc23)cc1	25.7% (inactive)
CCOC(=O)C1CCN(c2ncnc3c2c(-c2ccccc2)cn3-c2ccc(C)cc2)CC1	10.1% (inactive)
O=C1CC(Cc2ccc(Cl)cc2)C(=O)N1c1cc(Cl)ccn1 (stereo unspecified)	15.9% (inactive)

SMILES	inhibition
CCc1ccccc1NC(=O)CSc1nnc(CCNC(=O)OC(C)(C)C)o1	24.5% (inactive)
O=C(O)c1cccc(NC(=O)c2cc(-c3cccc(Cl)c3)nc3ccccc23)c1	16.3% (inactive)
Cn1cnnc1SCC(=O)Nc1ccc(N2CCOCC2)cc1	1.33% (inactive)
COc1c(C)cc(C(=O)C2CCCN(S(=O)(=O)c3c(C)noc3C)C2)cc1C (stereo unspecified)	2.3% (inactive)
COc1cc(N2C(=O)c3ccccc3C2=O)c(Cl)cc1C(=O)OCC(=O)N1CCOCC1	3.87% (inactive)
COc1ccc(CCNC(=O)C(=O)Nc2ccc3nc4n(c(=O)c3c2)CCCCC4)cc1OC	5.01% (inactive)
O=C(O)c1ccc(/C=N/NC(=S)NCc2ccccc2)cc1	10.6% (inactive)
COc1ccc(-c2[nH]ncc2CN(Cc2nccn2C)C(C)C)cc1F	6.59% (inactive)
Cc1ccc(NC(=O)c2ccccn2)cc1S(=O)(=O)N1CCOCC1	7.29% (inactive)
Cc1ccc(NC(=S)N(CCN(C)C)Cc2cccs2)cc1C	17.2% (inactive)
O=[N+]([O-])c1cccc2ncccc12	12.4% (inactive)
COc1cccc(N2C(=O)CC(N3CCc4ccccc4C3)C2=O)c1 (stereo unspecified)	17.8% (inactive)
CCOc1cc(NC(=S)NCc2ccco2)c(OCC)cc1NC(=O)c1ccco1	2.67% (inactive)
N/C(=N\OC(=O)c1ccc2c(c1)OCO2)c1ccc(Br)cc1	8.49% (inactive)
CC(=O)Cn1ncc(N2CCOCC2)c(Br)c1=O	-3.05% (inactive)
Cn1nnnc1SCC(=O)NNC(=O)c1ccc(Br)cc1	11.2% (inactive)
CCCCN(C(=O)COc1ccc(NC(C)=O)cc1)C1CCS(=O)(=O)C1 (stereo unspecified)	12.9% (inactive)
O=C(c1cn2ccccc2n1)N1CCc2c([nH]c3ccccc23)C1c1ccccn1 (stereo unspecified)	0.31% (inactive)
O=c1[nH]c(N2CCN(Cc3ccc4c(c3)OCO4)CC2)nc2c1CCCC2	6.65% (inactive)
CCOC(=O)c1c(-c2cccc(N)c2)cn2ccccc12	6.08% (inactive)
O=C(Nc1ccc2c(c1)C(=O)OC2)Nc1cccc2ccccc12	-1.47% (inactive)
CC(Oc1ccc(Br)cc1Br)C(=O)NC1CCCC1 (stereo unspecified)	19.2% (inactive)
COc1ccc(CC(=O)NCC(=O)N/N=C/c2cc(Br)ccc2OC)cc1	19.3% (inactive)
CCOC(=O)/C(C#N)=C/c1ccc(N2CCCCC2)cc1	16.2% (inactive)
